Test results as given in ChEMBL document CHEMBL4616692, “Structure-Guided Optimization of Replication Protein A (RPA)-DNA Interaction Inhibitors” (ACS Med Chem Lett, 2020).
Activity calls are given as the source filed them. The rule behind the calls is not given here.

What was measured:
[1] = Inhibition of 5'[32P]-labeled 34 base ssDNA binding to recombinant full length human RPA expressed in Escherichia coli cells preincubated for 30 mins followed by labeled DNA addition and measured after 5 mins by electrophoretic mobility shift assay
Procedure, shortened: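 Purified heterotrimeric human RPA without tags or modifications, binding to ssDNA read by EMSA. […] IC50 is the mean of at least three independent experiments, reported as mean ± SD.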

[2] = Aqueous solubility of compound in unbuffered H2O at pH 7 by absorbance spectroscopy based LC-MS analysis; assay type: physicochemical; details: buffer
Procedure, shortened: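 Aqueous solubility was measured in three independent determinations and reported as mean and SD.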

[3] = Drug uptake in human H460 cells at 20 uM incubated for 4 hrs by LC-MS analysis; assay type: ADME, cell-based; details: nci-h460, 4 h
Procedure, shortened: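 H460 NSCLC cells. Individual points come from three independent determinations and are reported as mean and SD.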

Salmon testes DNA = test: Displacement of SYBR-green from salmon sperm DNA assessed as DNA intercalation by measuring reduction in fluorescence at 5 to 20 uM after 5 mins by fluorescent intercalator displacement assay; assay type: nucleic-acid assay; details: Salmonidae
Procedure, shortened: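 Sybr-green intercalator bound to DNA. Displacement was read as a fall in fluorescence across a range of compound concentrations. Doxorubicin served as the positive control.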

[4] = Irreversible inhibition of RPA (unknown origin); set-up: species or system Homo sapiens
Homo sapiens = species: Homo sapiens; test: Inhibition of 5'[32P]-labeled 34 base ssDNA binding to SUMO-His6-tagged RPA DBD A/B domain (181-432 residues) (unknown origin) expressed in Escherichia coli BL21 (DE3) cells preincubated for 30 mins followed by labeled DNA addition and measured after 5 mins by electrophoretic mobility shift assay

Compound | IC50 ([1]; read-out: IC50) [µM] | solubility [2] | also measured
CC1(C)[C@@H]2CC[C@@]1(C)[C@H](OC(=O)CBr)C2 |  |  | IC50 [4]: 16 µM
CCOc1ccc2cc(C3CC(c4ccc(-c5cnoc5)cc4)=NN3C(=O)CCCC(=O)O)c(Cl)nc2c1 (stereo not given) | 1.7 |  | inhibition (Homo sapiens): Active
CCOc1ccc2cc(C3CC(c4ccc(Br)cc4)=NN3C(=O)CCCC(=O)NCCCN3CCOCC3)c(Cl)nc2c1 (stereo not given) | 10 | Soluble | 
CCOc1ccc2cc(C3CC(c4ccc(I)cc4)=NN3c3cccc(C(=O)O)c3)c(Cl)nc2c1 (stereo not given) |  |  | IC50 [1]: Not Active
CCOc1ccc2cc(C3CC(c4ccc(-c5ccc(Cl)nc5)cc4)=NN3C(=O)CCCC(=O)O)c(Cl)nc2c1 (stereo not given) | 1.6 | Soluble | inhibition (Homo sapiens): Active; Drug uptake [3]: Active; inhibition (Salmon testes DNA): inactive
CCOc1ccc2cc(C3CC(c4ccc(-c5ccc(Br)nc5)cc4)=NN3C(=O)CCCC(=O)O)c(Cl)nc2c1 (stereo not given) | 1 |  | inhibition (Homo sapiens): Active; inhibition (Salmon testes DNA): inactive
CCOc1ccc2cc(C3CC(c4ccc(I)cc4)=NN3C(=O)CCCC(=O)O)c(Cl)nc2c1 (stereo not given) | 15.3 to 18 | Soluble | Drug uptake [3]: Not Active
CCOc1ccc2cc(C3CC(c4ccc(-c5ccco5)cc4)=NN3C(=O)CCCC(=O)O)c(Cl)nc2c1 (stereo not given) | 2.1 |  | inhibition (Homo sapiens): Active; inhibition (Salmon testes DNA): inactive
CCOc1ccc2cc(C3CC(c4ccc(-c5ccc(C(F)(F)F)nc5)cc4)=NN3C(=O)CCCC(=O)O)c(Cl)nc2c1 (stereo not given) | 4.3 | Soluble | 
C=CC(=O)Oc1ccc(C2=NN(C(=O)CCCC(=O)O)C(c3cc4ccc(OCC)cc4nc3Cl)C2)cc1 (stereo not given) | 8.9 |  | 
CCOc1ccc2cc(C3CC(c4ccc(N)cc4)=NN3C(=O)CCCC(=O)O)c(Cl)nc2c1 (stereo not given) | 2.3 |  | inhibition (Salmon testes DNA): inactive
CCOc1ccc2cc(C3CC(c4ccc(I)cc4)=NN3C(=O)CCCC(=O)N3CCOCC3)c(Cl)nc2c1 (stereo not given) | 6.6 |  | 
CC1(C)[C@@H]2CC[C@@]1(C)[C@H](OC(=O)CI)C2 |  |  | IC50 [4]: 10 µM
CCOc1ccc2cc(C3CC(c4ccc(I)cc4)=NN3C(=O)CCCC(=O)NCCN3CCOCC3)c(Cl)nc2c1 (stereo not given) | 10.5 |  | 
CCOc1ccc2cc(C3CC(c4ccc([N+](=O)[O-])cc4)=NN3C(=O)CCCC(=O)O)c(Cl)nc2c1 (stereo not given) | > 25 |  | 
COc1cccc2c1C(=O)c1c(O)c3c(c(O)c1C2=O)C[C@@](O)(C(=O)CO)C[C@@H]3O[C@H]1C[C@H](N)[C@H](O)[C@H](C)O1 |  |  | inhibition (Salmon testes DNA): Dose-dependent effect
CCOC(=O)CCCC(=O)N1N=C(c2ccc(I)cc2)CC1c1cc2ccc(OCC)cc2nc1Cl (stereo not given) |  |  | IC50 [1]: Not Active
CCOc1ccc2cc(C3CC(c4ccc(-c5ccc(F)nc5)cc4)=NN3C(=O)CCCC(=O)NCCCN3CCOCC3)c(Cl)nc2c1 (stereo not given) | 2.3 | Soluble | Drug uptake [3]: Active
CCOc1ccc2cc(C3CC(c4ccc(-c5ccc(Cl)nc5)cc4)=NN3C(=O)CCCC(=O)NCCCN3CCOCC3)c(Cl)nc2c1 (stereo not given) | 4 | Soluble | Drug uptake [3]: Active; inhibition (Salmon testes DNA): inactive

More lines, main results first:

IC50 ([1]; read-out: IC50) [µM] | solubility [2] | Compound | also measured
4.9 | Soluble | CCOc1ccc2cc(C3CC(c4ccc(I)cc4)=NN3C(=O)CCCC(=O)NCCCN3CCOCC3)c(Cl)nc2c1 (stereo not given) | Drug uptake [3]: Active; inhibition (Salmon testes DNA): inactive
2.6 | Soluble | CCOc1ccc2cc(C3CC(c4ccc(-c5ccc(F)nc5)cc4)=NN3C(=O)CCCC(=O)O)c(Cl)nc2c1 (stereo not given) | 
> 25 |  | CCOc1ccc2cc(C3CC(c4ccc(OC(=O)N5CCOCC5)cc4)=NN3C(=O)CCCC(=O)O)c(Cl)nc2c1 (stereo not given) | 
3.1 |  | CCOc1ccc2cc(C3CC(c4ccc(-c5ccc(N6CCOCC6)cc5)cc4)=NN3C(=O)CCCC(=O)O)c(Cl)nc2c1 (stereo not given) | inhibition (Homo sapiens): Active
> 25 |  | CCOc1ccc2cc(C3CC(c4ccc(O)cc4)=NN3C(=O)CCCC(=O)O)c(Cl)nc2c1 (stereo not given) | 
5.8 | Soluble | CCOc1ccc2cc(C3CC(c4ccc(-c5ccc(C(F)(F)F)nc5)cc4)=NN3C(=O)CCCC(=O)NCCCN3CCOCC3)c(Cl)nc2c1 (stereo not given) | Drug uptake [3]: Active
38 |  | CCOc1ccc2cc(C3CC(c4ccc(Br)cc4)=NN3C(=O)CCC(=O)O)c(Cl)nc2c1 (stereo not given) | 
6.7 |  | CCOc1ccc2cc(C3CC(c4ccc(-c5ccoc5)cc4)=NN3C(=O)CCCC(=O)O)c(Cl)nc2c1 (stereo not given) | 
19.2 | Soluble | CCOc1ccc2cc(C3CC(c4ccc(Br)cc4)=NN3C(=O)CCCC(=O)O)c(Cl)nc2c1 (stereo not given) | 
